In the RNAGym collection of RNA variant scans (doi:10.1126/science.aae0568) one finds yeast fitness data, which are given here for 75 variants.

This sample holds only a part of the variants without activity.

B1: tRNA (parent)
chain: GUUCCGUUGGCGUAAUGGUAACGCGUCUCCCUCCUAAGGAGAAGACUGCGGGUUCGAGUCCCGUACGGAACG

The data set covers variants of B1. Briefly: yeast fitness relative to wild type (ratio to wild type); higher = fitter; tRNA-Arg(CCU), competitive growth, 37 C, YPD. In short, it runs like this: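 Gene amplicons from the start population and from each of six end populations were read by 100-nucleotide paired-end sequencing. Those end populations came from pooled Saccharomyces cerevisiae strains carrying tRNA-Arg(CCU) gene variants at the native locus, competed in YPD at 37°C for 24 hours. Fitness relative to wild type was worked out from changes in genotype frequencies. Genotypes needed ≥ 100 starting reads, and estimates < 0.5 were set to 0.5.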
Regarding GUUGCGUUGGCGUGAUGGUAACGCGUCUCCCUCCUAUAGAGAAGACUGCGGGUUCGAGUCCCGUACGGAUCG, the yeast fitness was 0.628. For the variant GUUACGUUGGCGUAAUGGAAACGCGUCUCCCUCCUAAGGAGAAAACUGCGGGCUCGAGUCCCGUACGGAUCG, the yeast fitness is at most 0.5.

Consider GUUACGUUGGCGUAAUGGUAACGCGUCUCCCUCCAAUGGAGAAGACUGCGGGUUCGAGUCCCGUACGGAACG, for which the yeast fitness is at most 0.5.

As to GUUACGUUGGCGUAAUGGUAACGCGUCUCCCUCCUAAGGAGAAGACUGCGGGCUCGAGUCCCGAACGGAACG, the yeast fitness was at most 0.5. On to GUUGCGUUGGCGUCAUGGUAACGCGUCUCCCUCCUAAGGAGGAGACUGCGGGUUCGAGUCCCGUACGGAACG, for which the yeast fitness was at most 0.5. With GUUACGUUGGCGUAAUGGUAACGCGUCUCCCCCCUAAGGAGAAGACUGCGGGUUCGAGUCCCGUACAGAACG, the yeast fitness was 0.655. As for GUUACGUUGGCGUAAUGGUAACGCGUCUCCCACCUAAGGAGAAGACUGCGGGUUCGAGUCCCGUACGGAACG, the yeast fitness was 0.876.

With GUUACGUUGGCGUAAUGGUAACGCGUCUCCCUCCUAAGGAGAAGACUGCGGGUCCGAGACCCGUACGGAACG, the yeast fitness came out at 0.542.

With GUUGCGUUGGCGUCAUGGUAACGCGUCUCUCUCCUAAGGUGAAGACUGUGGGUUCGAGUCCCGUACGGAACG, the yeast fitness came to 0.504. The value for GUUACGUUGGCGUAAUGGCAACGCGUCUCCCUCCCAAGGAGAAGACUGCGGGUUCGAGUCCCGUACGGAACG was 0.685. For GUUACGUUGGCGUAAUGGUAACGCGUCUCCCUCCCAAGGAGAAGACUGCGGGUUCGAGUCCCGUAAGGAACG, the yeast fitness was at most 0.5. The value for GUUACGUUGGCGUAAUGGUAACGCGUCUCCCCCCUAAGGUGAAGACUGCGGGUUCGAGUCCCGUACGGAACG was 0.517; that for GUUACGUUGGCGUAAUGGUAACGCGUCUCCCUCCCAAGGAGAAGACUCCGGGUUUAAGUCCUGUACGGAACG was at most 0.5. In the case of GUUGCGUUGGCGUGAUGGUAACGCGUCUCCCUCCUAAGGAGAACACAGCGGGUUCGAGUCCCGUACGGAACG, the yeast fitness was at most 0.5. Turning to GUUACGUUGGCGUAAUGGUAACGCGCCUCCCUCCUAAGGAGAAGACUGCGGGUUCGAGUCCCGUCCGGAACG, the yeast fitness is at most 0.5.

In the case of GUUGCGUUGGCGUGAUGGUAACGCGUCUCCCUCCUAAGGAGAAGACUGCGGGUUCGAGUCCCGUACGGAACG, the yeast fitness stood at 0.78.

On to GUUGCGUUGGCGUCAUGGUAACGCGUCUCCCUCCUAAGGAGAAGACUGCGGGUUCGAGUCCCGUACGGAACG, for which the yeast fitness turned out to be 0.568. For the variant GUUGCGUUGGCGUUAUGGUAACGCGUCUCCCUCCUAAGGAGAAGACUGCGGGUUCGAGUCCCGUACGGAACG, the yeast fitness was 0.78.

Consider GUUACGUUGGCGUAAUGGAAACGCGUCUCCCUCCUAAGGAGAAGACUGCGGGUUCGAGUCCCGUACGGCACG, for which the yeast fitness turned out to be 0.602. As to GUUACGUUGGCGUAAUGGGAACGCGUCUCCCUCCCAAGGAGAAGACUGCGGGUUCGAGUCCCGUACGGAACG, the yeast fitness is at most 0.5.

With GUUACGUUGGCGUAAUGGUAACGCGUCUCCCUCCUAAGGAGAAGACUGCGGGCUCGAGUCCCGUACGCAACG, the yeast fitness worked out at 0.553. For the variant GUUACGUUGGCGUAAUGGUAACGCGACUCCCUCGUAAAGAGAAGACUGCGGGUUCGAGUCCCGUACGCAACG, the yeast fitness was at most 0.5.

As to GUUACGUUGGCGUAAUGGUAACGCGGCUCCCUCCUAAGGAGAACACUGCGGGUUCGAAUCCCGUACGGAACG, the yeast fitness amounted to 0.535. Consider GUUACGUUGGCGUAAUGGGAACGCGUCUCCGUCCUAAGGAGAAGCGUGCGGGUUCGAGUCCCGUACGGAACG, for which the yeast fitness is 0.555. Take GUUACGUUGGCGUAAUGGUAACGCGGCUCCCUCCUAAGGAGAAGACUGCGGGUUCGAGUCCCGUAUGGAACG: the yeast fitness is at most 0.5. In the case of GUUACGUUGGCGUAAGGGUAACGCGUCUCCCUCCUAAGGAGAAGACUGCGGCUUCGAGUCCCGAACGGAACG, the yeast fitness was at most 0.5. GUUACGUUGGCGUAAUGGUAACGCGUCUCCCUCCUAAGGAGAAGACUGCGGGAUCGAGUCCCGUACUGAACG: the yeast fitness is at most 0.5. With GUUACGUUGGCGUAAUGGUAACGCGUCUCCCUCCUAAGGAGAAGACACCGGGUUCGAGUCCCGUACGGAACG, the yeast fitness was 0.559. Regarding GUUGCGUUGGCGUCAUGGUCACGCGUCUCCCUCCUAAGGGGAACACUGCGGGCUAGAGUCCCGUUCGGAACG, the yeast fitness was at most 0.5.

Turning to GUUGCGUUGGCGUCAUGGUAAUGCGUCUCCCUCCUAAGGAGAAGACCGCGGGUUCGAGUCCCGUACGGAACG, the yeast fitness was at most 0.5. Then GUUACGUUGGCGUAAUGGUAACGCGUCUCCCUCCUAAGGAGAAGACUGCGGGUUCGAGACCCGUACGGAACG, with 0.664; and GUUACGUUGGCGUAAUGGUAACGCGUCUCCCUCCUAAGGAGAAGACUGCGGGUUCGAGCCCCGUACGGAACG, with 0.944. For the variant GUUGCGUUGGCGUCAUGGUAACGCGUCUCCUUCCAAAGGAGAAGACGGCGGGUUCGAGUCCCGUACGGAACG, the yeast fitness is at most 0.5. For the variant GUUACGUUGGCGUAAUGGUAACGCGUCUCCCUCCCAAGGAGAAGACUGCGGGUUCGAGUCCCGGACGGAACG, the yeast fitness is at most 0.5. For GUUACGUUGGCGUAAUGGUAACGCGUCUCCCCCCUAAGGAGAAGACUGCGGGUUCGAGUCCCGUACGCAACG, the yeast fitness turned out to be 0.867. The value for GUUACGUUGGCGUAAUGGUAACGCGUCUCCCCUCUAAGGAGAAGACUGGGGGUUCGAGUCCCGUACGGAACG was at most 0.5; that for GUUGCGUUGGCGUCAUGGUAACGCCUCUCCCUCCUAAGGAGAAGACUGCGGGUUCGAGUCCCGUACGGAACG was 0.8; that for GUUACGUUGGCGUAAUGGUAACGCGUCUCCCUCCUAAGGAGAAGACGGCGGGUUCGAGUCCCGUACGGAACG was 0.686. Then GUUACGUUGGCGUAAUGGUAACGCGUCUCCCUCCUAAGGAGAAGACAGCGGGUUCGAGUCCCGUACGGAACG, with 0.857. On to GUUACGUUGGCGUAAUGGUAACGCGUCUCCCCCCUAAGGAGACGACUGCGGGUUCGAGUCCCGUACGGAACG, for which the yeast fitness amounted to 0.57. Turning to GUUACGUUGGCGUAAUGGUAACGCGUCUCCCCCCUAAGGAGAAGACUGCGGGUUCGACUCCCGUACGGAACG, the yeast fitness amounted to 0.588. Regarding GUUACGUUGGCGUAAUGGUAACGCGUCUCCCCCCUAAGGAGAAGAGUGCGGGUUCGAGUCCCGUACGGAACG, the yeast fitness was 0.599. Regarding GUUACGUUGGCGUAAUGGUAACGCGUCUCCCUCCUAAGGAGAAGACCGCGGGUUCGAGUCCCGUACGGACCG, the yeast fitness is 0.749. On to GUUACGUUGGCGUAAUGGUAACGCGUCACACUCCUAAGGAGAAGACUGGGGGUUCGAGUCCCGUACGGACCG, for which the yeast fitness was at most 0.5.

In the case of GUUACGUUGGCGUAAUGGUAACGCGUCUCCCUCCUAAGGAGAAGACUGCGGGCUCGAGUCCCGUACGGAACG, the yeast fitness came out at 0.691. Take GUUGCGUUGGCGUCAUGGUAACGCGUCUCCCUCCUAAGGAGAAGACUGCCGGUUCGAGUCCGGUACGGAACG: the yeast fitness is at most 0.5. Turning to GUUACGUUGGCGUAAUGGUAACGCGUCUCCCUCCUAAGGAGAAGACUGCGGGUUCGAGUCCCGCACGGAACG, the yeast fitness turned out to be 0.923. Regarding GUUACGUUGGCGUAAUGGUAACGCGUCUCCCUCCUAAGGAGAAGACUGCGGGUUCGAGUCCCGGACGGAACG, the yeast fitness came out at 0.641.

For the variant GUUACGUUGGCGUAAGGGUAACGUGUCUCCCUCCUAAGGAGAAGACUACGGGUUCGAGUCCCGUACGGAACG, the yeast fitness was found to be 0.643. As to GUUACGUUGGCGUAAUGGUAACGCGUCACCCUCCUAAGGAGAAGACUGCGGGUUCGAGUCCCGUACGGAACG, the yeast fitness was 0.761. The value for GUUACGUUGGCGUAAUGGAAACGCGUCUCCCUCCUAAGGAGAAGACUGCGGGUUCGAGUCCCGUACGGAACG was 0.854. Take GUUACGUUGGCGUAAUGGGAACGCGUCUCCCUCCUAAGGAGAAGACUGCGGGUUCGAGUCCCGUACGGAACG: the yeast fitness was found to be 0.742. Then GUUACGUUGGCGUAAUGGGAACGCGUCUCCGUCCUAAGGAGAAGCGUGCGGGUUCCAGUCCCACACCGAACG, with at most 0.5; and GUUGCGUUGGCGUGAUGGUAACGCGUCUCCCUCCUAAGGAGAAGACUGCGGGUUCGAGUCCCGUACGGUACG, with 0.52; and GUUGCGUUGGCGUGAUGGUAACGCGUCUCCCUCCUAAGGAGAAGACUGCGGGUUCGAGUCCCGUACGGCACG, with 0.508. GUUACGUUGGCGUAAUGGUAACGCGUCUCCCCCCUAAGGAGAAGACUGCGGGUUCGAGUCCCGUAUGGAACG: the yeast fitness came out at 0.707. Then GUUGCGUUGGCGUCAUGGUAACGCGUCUCCCUCCUAAGGAGAAGACUAUGGGUUCGAGUCCCGUACGGAACG, with at most 0.5. Consider GUUACGUUGGCGUAAUGGGAACGCGUCUCCCUCCUAAGGAGAAGGUUGCGGGUUCGAGUCCCGUACGGAACG, for which the yeast fitness was at most 0.5. The value for GUUGCGUUGGCGUGAUGGUAACGCGUCUCCCUCCUAUAGAGAAGACUGCGGGUUCGAGUCCCCUACGGAACG was at most 0.5; that for GUUACGUUGGCGUAAUGGUAACGCGUCUCCCUCCCAAGGAGAAGACUGCGGGUUCGAGUCCCGUACGGAACG was 0.834; that for GUUGCGUUGGCGUGAUGGUAACGCGCCUCCCUCCUGCGGAGAAGACUGCGGGUUCGAGUCCCGUACGGAACG was at most 0.5. Then GUUGCGUUGGCGUGAUGGUAACGCGCCUCCCUCCUGCGGAGAAGACUGCGCGUUCGAGUCCCGUACGGAACG, with at most 0.5; and GUUACGUUGGCGUAAUGGUAACGCGUCUCCCUCCUAAGGAGAAGACAGCGGGUUCGAGUCUCGUACGGAACG, with 0.545. With GUUGCGUUGGCGUGAUGGUAACGCGUCUCCCUUCUAAGGAGAAGACUGCGGGUUCGAGUCCCGUACGGAACG, the yeast fitness is at most 0.5. As to GUUGCGUUGGCGUCAUGGUAACGCGUCUCCCUCCUAAGGAGAAGACCGCGGGUUCGAGUCCCGUACGGAACG, the yeast fitness is at most 0.5. Consider GUUACGUUGGCGUAAUGGUAACGCGUCUCCCGCCUAAGGAGAAGGCUGUGGGUUCGAGUCCCGUACGGAUCG, for which the yeast fitness was at most 0.5. Take GUUGCGUUGGCGUCAUGGUAACGCGUCUCUCUCCUAAGGUGAAGACUGCGGCUUCGAGUCCCGUACAGAACG: the yeast fitness was at most 0.5.

Take GUUACGUUGGCGUAAUGGUAACGCGUCCCCCUCCUAAGGAGAAGACUGCGGGUUCAAGUCUCGUACGGAACG: the yeast fitness was at most 0.5. Then GUUGCGUUGGCGUGAUGGUAACGUGUCUCCCGCCUAAGGAGAGGACUGCGGGUUCGAGUCCCGUAUGGAACG, with at most 0.5.

For the variant GUUGCGUUGGCGUGAUGGUAACGCGUCUCCCUCCUAAGGAGAAGACUGCGGGUUCGAGUCCCAUACGGAACG, the yeast fitness is at most 0.5. The value for GUUGCGUUGGCGUGAUGGUAACGCGUCUCCCUCCUAAGGAGAAGACUGCGGGUUCGAGUCCCGUACGAAACG was 0.59; that for GUUGCGUUGGCGUCAUGGUAACGCCUCUCCCUCCUAAGGAGAAGACUGCGGGUACGAGUCCCGUAGGGAACG was at most 0.5; that for GUUACGUUGGCGUAAUGGUAACGCGGCUCCCUCCUAAGGAGAACACUGCGGGUUCGAACCCCGUACGCAACG was at most 0.5.

Turning to GUUACGUUGGCGUAAUGGUAACGCGUCCCCCUCCUAAGGAGGAGACUGCGGGUUCGAGUCCCGUUCGGCACG, the yeast fitness was at most 0.5. Take GUUACGUUGGCGUAAUGGUAACGCGUCACCGUCCUAAGGUGAAGACUGCGGGUUCGAGUCCCGUUCGCAACG: the yeast fitness was at most 0.5.
